In brackets after ≈: the same amount, converted by molar mass. Activity calls are given as the source filed them. The rule behind the calls is not given here.
Legend:
Streptococcus pyogenes [1] = experiment: Ratio of MBC to MIC for inducibly erythromycin resistant Streptococcus pyogenes 01-968 expressing i-ermA; assay type: functional
Moraxella catarrhalis [2] = experiment: Bactericidal activity against erythromycin-susceptible Moraxella catarrhalis 13L332 assessed as reduction in colony formation incubated in CAMHB medium for 20 hrs followed by 24 hrs subculturing in the medium without test compound; assay type: functional
Streptococcus pneumoniae [3] = experiment: Antimicrobial activity against erythromycin-susceptible Streptococcus pneumoniae ATCC 49619 incubated in CAMHB medium for 20 to 24 hrs by two-fold microbroth dilution method; assay type: functional
Streptococcus pneumoniae [4] = experiment: Ratio of MBC to MIC for mef-encoded erythromycin resistant Streptococcus pneumoniae PU09; assay type: functional
Staphylococcus aureus [5] = experiment: Antimicrobial activity against constitutively erythromycin resistant and methicillin resistant Staphylococcus aureus PU20 expressing c-ermC incubated in CAMHB medium for 20 hrs by two-fold microbroth dilution method; assay type: functional; details: PU20, 20 h
Summary of the method: (§1)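 Purified fresh Staphylococcus isolate at about 5×10^5 CFU/ml final in CAMHB, 35 °C for 20 h. Each run included ATCC strains and reference antibiotics as QC, plus an antibiotic-free growth control.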

Streptococcus pneumoniae [6] = experiment: Ratio of MBC to MIC for erythromycin-susceptible Streptococcus pneumoniae ATCC 49619; assay type: functional
Staphylococcus aureus [7] = experiment: Bactericidal activity against inducibly erythromycin-resistant and methicillin resistant Staphylococcus aureus PU32 expressing i-ermA assessed as reduction in colony formation incubated in CAMHB medium for 20 hrs followed by 24 hrs subculturing in the medium without test compound; assay type: functional
Staphylococcus aureus [8] = experiment: Antimicrobial activity against inducibly erythromycin-resistant and methicillin resistant Staphylococcus aureus PU32 expressing i-ermA incubated in CAMHB medium for 20 hrs by two-fold microbroth dilution method; assay type: functional; details: PU32, 20 h; summary of the method: as §1
Moraxella catarrhalis [9] = experiment: Ratio of MBC to MIC for erythromycin-susceptible Moraxella catarrhalis 13L332; assay type: functional
Streptococcus pneumoniae [10] = experiment: Bactericidal activity against mef-encoded erythromycin resistant Streptococcus pneumoniae PU09 assessed as reduction in colony formation incubated in CAMHB medium for 20 to 24 hrs followed by 24 hrs subculturing in the medium without test compound; assay type: functional
Streptococcus pneumoniae [11] = experiment: Bactericidal activity against erythromycin-susceptible Streptococcus pneumoniae ATCC 49619 assessed as reduction in colony formation incubated in CAMHB medium for 20 to 24 hrs followed by 24 hrs subculturing in the medium without test compound; assay type: functional
Moraxella catarrhalis [12] = experiment: Antimicrobial activity against erythromycin-susceptible Moraxella catarrhalis 13L332 incubated in CAMHB medium for 20 hrs by two-fold microbroth dilution method; assay type: functional; details: 13L332, 20 h
Summary of the method: (§2)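 Clinical isolates and ATCC strains, purified by plate activation and used fresh; inoculum about 5×10^5 CFU/ml final. Grown in CAMHB at 35 °C for 20 h.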

Staphylococcus aureus [13] = experiment: Ratio of MBC to MIC for constitutively erythromycin resistant and methicillin-resistant Staphylococcus aureus PU20 expressing c-ermC; assay type: functional
Staphylococcus aureus [14] = experiment: Bactericidal activity against constitutively erythromycin resistant and methicillin-resistant Staphylococcus aureus PU20 expressing c-ermC assessed as reduction in colony formation incubated in CAMHB medium for 20 hrs followed by 24 hrs subculturing in the medium without test compound; assay type: functional
Streptococcus pneumoniae [15] = experiment: Antimicrobial activity against mef-encoded erythromycin resistant Streptococcus pneumoniae PU09 incubated in CAMHB medium for 20 to 24 hrs by two-fold microbroth dilution method; assay type: functional
Streptococcus pyogenes [16] = experiment: Antimicrobial activity against inducibly erythromycin resistant Streptococcus pyogenes 01-968 expressing i-ermA incubated in CAMHB medium for 20 to 24 hrs by two-fold microbroth dilution method; assay type: functional
Streptococcus pyogenes [17] = experiment: Bactericidal activity against inducibly erythromycin resistant Streptococcus pyogenes 01-968 expressing i-ermA assessed as reduction in colony formation incubated in CAMHB medium for 20 to 24 hrs followed by 24 hrs subculturing in the medium without test compound; assay type: functional
Staphylococcus aureus [18] = experiment: Antimicrobial activity against inducibly erythromycin-resistant Staphylococcus aureus PU32 expressing i-ermA incubated in CAMHB medium for 20 hrs by two-fold microbroth dilution method; assay type: functional; details: PU32, 20 h
Summary of the method: (§3)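 Purified fresh Staphylococcus isolate at about 5×10^5 CFU/ml final in CAMHB, 35 °C for 20 h. […] Each run included ATCC strains and reference antibiotics as QC, plus an antibiotic-free growth control.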

[19] = test system: Staphylococcus epidermidis; experiment: Antimicrobial activity against Staphylococcus epidermidis E1 incubated in CAMHB medium for 20 hrs by two-fold microbroth dilution method; assay type: functional; details: E1, 20 h; summary of the method: as §2
Streptococcus pneumoniae [20] = experiment: Bactericidal activity against mef-encoded erythromycin resistant Streptococcus pneumoniae PU09 at 1 to 16xMIC incubated for 1 to 24 hrs by broth dilution method; assay type: functional, organism-based
Summary of the method: (§4)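 Samples were taken at 1, 2, 4, 6, 8, 12 and 24 h, diluted and subcultured at 35 °C for 20–24 h. Colonies were counted and log CFU plotted against time; detection limit 300 CFU/mL.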

Streptococcus pyogenes [21] = experiment: Antimicrobial activity against erythromycin-susceptible Streptococcus pyogenes A3 incubated in CAMHB medium for 20 to 24 hrs by two-fold microbroth dilution method; assay type: functional
Staphylococcus aureus [22] = experiment: Ratio of MBC to MIC for inducibly erythromycin-resistant and methicillin resistant Staphylococcus aureus PU32 expressing i-ermA; assay type: functional
Streptococcus pyogenes [23] = experiment: Bactericidal activity against inducibly erythromycin resistant Streptococcus pyogenes 01-968 expressing i-ermA at 1XMIC incubated for 12 hrs by broth dilution method; assay type: functional, organism-based; summary of the method: as §4
Streptococcus pneumoniae [24] = experiment: Antimicrobial activity against constitutively erythromycin resistant Streptococcus pneumoniae PU27 expressing c-erm incubated in CAMHB medium for 20 to 24 hrs by two-fold microbroth dilution method; assay type: functional
Summary of the method: (§5)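 Purified fresh Streptococcus isolate at about 5×10^5 CFU/ml final in CAMHB with 5% horse serum, 35 °C for 20–24 h. […] Each run included ATCC strains and reference antibiotics as QC, plus an antibiotic-free growth control.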

Staphylococcus aureus [25] = experiment: Antimicrobial activity against inducibly erythromycin resistant Staphylococcus aureus PU64 expressing i-ermA incubated in CAMHB medium for 20 hrs by two-fold microbroth dilution method; assay type: functional; details: PU64, 20 h; summary of the method: as §3
Staphylococcus aureus [26] = experiment: Antimicrobial activity against erythromycin-susceptible Staphylococcus aureus ATCC 29213 incubated in CAMHB medium for 20 hrs by two-fold microbroth dilution method; assay type: functional; details: ATCC 29213, 20 h; summary of the method: as §2
Staphylococcus aureus [27] = experiment: Antimicrobial activity against constitutively erythromycin resistant Staphylococcus aureus PU20 expressing c-ermC incubated in CAMHB medium for 20 hrs by two-fold microbroth dilution method; assay type: functional; details: PU20, 20 h; summary of the method: as §3
Streptococcus pyogenes [28] = experiment: Antimicrobial activity against constitutively erythromycin resistant Streptococcus pyogenes A2 expressing c-erm incubated in CAMHB medium for 20 to 24 hrs by two-fold microbroth dilution method; assay type: functional; summary of the method: as §5
Streptococcus pneumoniae [29] = experiment: Bactericidal activity against erythromycin-susceptible Streptococcus pneumoniae ATCC 49619 assessed as log reduction in bacterial CFU at 1 to 16XMIC incubated for 1 to 24 hrs by broth dilution method; assay type: functional
Summary of the method: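 Samples taken at 1, 2, 4, 6, 8, 12, 24 h, diluted and plated, colonies counted after 20-24 h at 35 °C; log CFU plotted against time. Detection limit 300 CFU/mL.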

Streptococcus pyogenes [30] = experiment: Bactericidal activity against inducibly erythromycin resistant Streptococcus pyogenes 01-968 expressing i-ermA at 1XMIC incubated for 24 hrs by broth dilution method; assay type: functional, organism-based; summary of the method: as §4

Structure (SMILES)	Ratio (Streptococcus pyogenes [1])	MBC (Moraxella catarrhalis [2])	MIC (Streptococcus pneumoniae [3])	Ratio (Streptococcus pneumoniae [4])	MIC (Staphylococcus aureus [5])	Ratio (Streptococcus pneumoniae [6])	MBC (Staphylococcus aureus [7])	MIC (Staphylococcus aureus [8])	Ratio (Moraxella catarrhalis [9])	MBC (Streptococcus pneumoniae [10])	MBC (Streptococcus pneumoniae [11])	MIC (Moraxella catarrhalis [12])	Ratio (Staphylococcus aureus [13])	MBC (Staphylococcus aureus [14])	MIC (Streptococcus pneumoniae [15])	MIC (Streptococcus pyogenes [16])	MBC (Streptococcus pyogenes [17])	also measured
CC[C@H]1OC(=O)[C@H](C)[C@@H](OCC#Cc2ccc(OCc3ccccc3)cc2)[C@H](C)[C@@H](O[C@@H]2O[C@H](C)C[C@H](N(C)C)[C@H]2O)[C@](C)(OC)C[C@@H](C)/C(=N\OC)[C@H](C)[C@H]2OC(=O)O[C@@]21C	2	8 µg/mL (≈ 9.25 µM)	8 µg/mL (≈ 9.25 µM)	2	32 µg/mL (≈ 37 µM)	4	> 256 µg/mL	> 256 µg/mL	1	16 µg/mL (≈ 18.5 µM)	32 µg/mL (≈ 37 µM)	8 µg/mL (≈ 9.25 µM)	8	256 µg/mL (≈ 296 µM)	8 µg/mL (≈ 9.25 µM)	4 µg/mL (≈ 4.62 µM)	8 µg/mL (≈ 9.25 µM)	
CC[C@H]1OC(=O)[C@H](C)[C@@H](OCC#Cc2ccc(-c3ccccn3)s2)[C@H](C)[C@@H](O[C@@H]2O[C@H](C)C[C@H](N(C)C)[C@H]2O)[C@](C)(OC)C[C@@H](C)/C(=N\OC)[C@H](C)[C@H]2OC(=O)O[C@@]21C	8	8 µg/mL (≈ 9.5 µM)	4 µg/mL (≈ 4.75 µM)	2	256 µg/mL (≈ 304 µM)	4	> 256 µg/mL	> 256 µg/mL	2	16 µg/mL (≈ 19 µM)	16 µg/mL (≈ 19 µM)	4 µg/mL (≈ 4.75 µM)	1	256 µg/mL (≈ 304 µM)	8 µg/mL (≈ 9.5 µM)	8 µg/mL (≈ 9.5 µM)	64 µg/mL (≈ 76 µM)	
CC[C@H]1OC(=O)[C@H](C)C(=O)[C@H](C)[C@@H](O[C@@H]2O[C@H](C)C[C@H](N(C)C)[C@H]2O)[C@](C)(OC)C[C@@H](C)C(=O)[C@H](C)[C@H]2N(CCCCn3cnc(-c4cccnc4)c3)C(=O)O[C@]12C [TELITHROMYCIN]	4 - 8	0.5 µg/mL (≈ 0.616 µM)		4 - 8	> 256 µg/mL	1 - 4	1 to 2 µg/mL (≈ 1.23 to 2.46 µM)	0.25 µg/mL (≈ 0.308 µM)	4	1 to 4 µg/mL (≈ 1.23 to 4.93 µM)	0.031 to 0.125 µg/mL (≈ 0.0382 to 0.154 µM)	0.125 µg/mL (≈ 0.154 µM)		> 256 µg/mL	0.25 to 1 µg/mL (≈ 0.308 to 1.23 µM)	0.031 to 0.062 µg/mL (≈ 0.0382 to 0.0764 µM)	0.13 to 0.5 µg/mL (≈ 0.16 to 0.616 µM)	MIC (Staphylococcus aureus [18]): 0.125 µg/mL (≈ 0.154 µM); MIC [19]: 0.125 µg/mL (≈ 0.154 µM); Activity (Streptococcus pneumoniae [20]): Active; MIC (Streptococcus pyogenes [21]): ≤ 0.032 µg/mL; Ratio (Staphylococcus aureus [22]): >=4 - 8; Activity (Streptococcus pyogenes [23]): Active; MIC (Streptococcus pneumoniae [24]): ≤ 0.032 µg/mL; MIC (Staphylococcus aureus [25]): 0.125 µg/mL (≈ 0.154 µM); MIC (Staphylococcus aureus [26]): 0.125 µg/mL (≈ 0.154 µM); MIC (Staphylococcus aureus [27]): > 256 µg/mL; MIC (Streptococcus pyogenes [28]): 32 µg/mL (≈ 39.4 µM); Activity (Streptococcus pneumoniae [29]): 3 log10CFU; Activity (Streptococcus pyogenes [30]): inactive
CC[C@H]1OC(=O)[C@H](C)[C@@H](OCC#Cc2ccc(C(=O)c3ccccc3)s2)[C@H](C)[C@@H](O[C@@H]2O[C@H](C)C[C@H](N(C)C)[C@H]2O)[C@](C)(OC)C[C@@H](C)/C(=N\OC)[C@H](C)[C@H]2OC(=O)O[C@@]21C	2	16 µg/mL (≈ 18.4 µM)	8 µg/mL (≈ 9.21 µM)		32 µg/mL (≈ 36.8 µM)	2	> 256 µg/mL	> 256 µg/mL	2	8 µg/mL (≈ 9.21 µM)	16 µg/mL (≈ 18.4 µM)	8 µg/mL (≈ 9.21 µM)	>8	> 256 µg/mL	4 µg/mL (≈ 4.6 µM)	4 µg/mL (≈ 4.6 µM)	8 µg/mL (≈ 9.21 µM)	
